The text below walks through data of PMC11078046 (JBMR Plus, 2024).

The conditions of series [1]: humans, given intravenously; cited from earlier work.
Series [2] deals with thyroparathyroidectomized (TPTx) rats. In words: TPTx rat 7-day efficacy study. The format is in vivo, Sprague–Dawley rats. In a few lines:
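Female TPTx SD rats, 250–300 g, randomised on baseline calcium and weight (n = 12). Daily SC dosing in PBS (1 mL/kg) for 7 days. Day-1 jugular serum drawn from two cohorts at 0, 2, 6, 10, 18 and 24 h; calcium and phosphate measured on a Hitachi 7180. Predose serum on days −6, 4 and 7 assayed by osteocalcin, PINP and CTX-I ELISAs.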

The test system is the same in series [3]. In words: TPTx rat 28-day efficacy study. It counts as in vivo, Sprague–Dawley rats. Particulars: daily SC 10 nmol/kg. The method, boiled down: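 Female thyroparathyroidectomised Crl-CD SD rats, 215–290 g, randomised on baseline serum calcium and body weight after 9 days of acclimation. Daily SC dosing in PBS (1 mL/kg) for 28 days. Jugular serum taken in two alternating cohorts on days 1, 12 and 27 at 0, 2, 6, 10 and 24 h, run on a Hitachi 7180 analyser (n = 5/cohort). Urine n = 10/group. Distal femur BMD by pQCT, n = 10/group.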

Turning to “PTH: endogenous human polypeptide, 84 amino acids in length”, the plasma half-life entry in series [1] is listed as “less than 10 min”.

B1: PTH(1-84): Recombinant human PTH(1-84), Natpara (Takeda); native parathyroid hormone comparator (protein, UniProt P01270 32-115, looked up)
Parathyroid hormone: SVSEIQLMHNLGKHLNSMERVEWLRKKLQDVHNFVALGAPLAPRDAGSQRPRKKEDNVLVESHEKSLGEADKADVNVLTKAKSQ
modifications: Parathyroid hormone
For B1, the “serum calcium, day 1 after first dose” value in series [2] (SC 3 nmol/kg, 0–24 h) was “unaffected”. Further, in series [2] (daily SC 3 nmol/kg, serum, days 4 and 7), the “bone formation markers osteocalcin and PINP” value was “only induced a small increase”. In addition, the “serum phosphate, days 4 and 7” value in series [2] (daily SC 3 nmol/kg, three timepoints) is “only transiently lower serum phosphate at the 2 h timepoints”. In addition, the “bone remodeling markers (osteocalcin, CTX, PINP)” value in series [3] is “increased serum concentrations of osteocalcin and CTX, but had only minimal effect on PINP”. Moreover, the “BMD, cortical region of the diaphysis (pQCT)” value in series [3] (28 days) was “small but statistically significant decrease in BMD”. Also, in series [3] (28 days, days 1, 12, 27), the serum calcium result is “no increase or only small increases in serum calcium”. Further, the “BMD, distal femur metaphysis (pQCT)” value in series [3] (28 days, vs TPTx: vehicle) is “unchanged or slightly increased”. For the same molecule, the “urinary calcium (creatinine-normalized)” value in series [3] (days 1, 14, 27) was “not significantly increased”. For the same molecule, the serum phosphate entry in series [3] (days 12 and 27) is “much smaller decrease in serum phosphate”.
